Activity calls are given as the source filed them.
Assays:
in vitro = settings: human
[1] = Inhibition of HedgeHog pathway in mouse C3H10T1/2 cells assessed as inhibition of 20-(S)-hydroxysterol/22-(S)-hydroxysterol-induced osteoblastic differentiation after 72 hrs by alkaline phosphatase assay; settings: C3H 10T1/2, 72 h
[2] = Oral bioavailability in CD1 mouse at 5 mg/kg; format: ADME, organism-based; settings: in vivo
[3] = Oral bioavailability in Sprague-Dawley rat at 5 mg/kg; format: ADME, organism-based; settings: in vivo
[4] = Oral bioavailability in Beagle dog at 4 mg/kg; format: ADME, organism-based, Canis lupus familiaris; settings: in vivo
[5] = Oral bioavailability in cynomolgus monkey at 4 mg/kg; format: ADME, organism-based, Macaca fascicularis; settings: in vivo
[6] = Plasma clearance in CD1 mouse at 1 mg/kg, iv; format: ADME, organism-based; design: dose 1 mg/kg, route intravenous
Method in brief: (§1)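 Plasma sampled at 0.083-24 h (T_last 24 h), protein-precipitated with acetonitrile containing jervine internal standard, and quantified by LC/MS/MS. Parameters taken from the concentration-time profile.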

[7] = Plasma clearance in Sprague-Dawley rat at 1 mg/kg, iv; format: ADME, organism-based; design: dose 1 mg/kg, route intravenous
Method in brief: as §1

[8] = Plasma clearance in Beagle dog at 1 mg/kg, iv; format: ADME, organism-based, Canis lupus familiaris; design: dose 1 mg/kg, route intravenous
Method in brief: as §1

[9] = Plasma clearance in cynomolgus monkey at 1 mg/kg, iv; format: ADME, organism-based, Macaca fascicularis; design: dose 1 mg/kg, route intravenous
Method in brief: as §1

[10] = Volume of distribution in CD1 mouse at 1 mg/kg, iv; format: ADME, organism-based; design: dose 1 mg/kg, route intravenous; settings: in vivo
Method in brief: as §1

[11] = Volume of distribution in Sprague-Dawley rat at 1 mg/kg, iv; format: ADME, organism-based; design: dose 1 mg/kg, route intravenous; settings: in vivo
Method in brief: as §1

[12] = Volume of distribution in Beagle dog at 1 mg/kg, iv; format: ADME, organism-based, Canis lupus familiaris; design: dose 1 mg/kg, route intravenous; settings: in vivo
Method in brief: as §1

[13] = Volume of distribution in cynomolgus monkey at 1 mg/kg, iv; format: ADME, organism-based, Macaca fascicularis; design: dose 1 mg/kg, route intravenous; settings: in vivo
Method in brief: as §1

[14] = Elimination half life in CD1 mouse at 1 mg/kg, iv; format: ADME, organism-based; design: dose 1 mg/kg, route intravenous; settings: in vivo, read-out: beta t1/2 (converted)
Method in brief: as §1

[15] = Elimination half life in Sprague-Dawley rat at 1 mg/kg, iv; format: ADME, organism-based; design: dose 1 mg/kg, route intravenous; settings: in vivo, read-out: beta t1/2 (converted)
Method in brief: as §1

[16] = Elimination half life in Beagle dog at 1 mg/kg, iv; format: ADME, organism-based, Canis lupus familiaris; design: dose 1 mg/kg, route intravenous; settings: in vivo, read-out: beta t1/2 (converted)
Method in brief: as §1

[17] = Elimination half life in cynomolgus monkey at 1 mg/kg, iv; format: ADME, organism-based, Macaca fascicularis; design: dose 1 mg/kg, route intravenous; settings: in vivo, read-out: beta t1/2 (converted)
Method in brief: as §1

[18] = Toxicity in po dosed Ptc+/- Hic+/- mouse B837Tx cells allografted NOD/SCID mouse assessed as maximum tolerated dose after 5 days; format: organism-based; settings: in vivo
Method in brief: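 Tumor-bearing immunocompromised mice received repeat oral dosing for 5 days. MTD was defined as the dose tolerated by all animals (N = 3).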

Mus musculus [19] = assay: Antitumor activity against Ptc+/- Hic+/- mouse B837Tx cells allografted in NOD/SCID mouse assessed as median time to unmeasurable tumor volume at 25 mg/kg, po administered daily for 21 days; format: functional, organism-based; design: dose 25 mg/kg
Mus musculus [20] = assay: Antitumor activity against Ptc+/- Hic+/- mouse B837Tx cells allografted in NOD/SCID mouse assessed as tumor-free interval on 21 days post treatment at 25 mg/kg, po administered daily for 21 days; format: functional, organism-based; design: dose 25 mg/kg
Mus musculus [21] = assay: Antitumor activity against Ptc+/- Hic+/- mouse B837Tx cells allografted in NOD/SCID mouse assessed as effect on recurrence rate on post treatment at 25 mg/kg, po administered daily for 21 days; format: functional, organism-based; design: dose 25 mg/kg

| Structure (SMILES) | half-life at 0.5 µM (in vitro; microsomes) [h] | EC50 [1] [nM] | half-life at 0.5 µM (in vitro; liver microsomes) [h] | other results |
| --- | --- | --- | --- | --- |
| CC1=C2C[C@H]3[C@@H](CC[C@H]4CC(=O)CC[C@@]43C)[C@@H]2CC[C@@]2(C1)O[C@@H]1C[C@H](C)CN[C@H]1[C@H]2C | 1.25 | 400 | – | – |
| CO[C@H]1CC[C@@]2(C)[C@H](CC[C@H]3[C@@H]4CC[C@@]5(CC(C)=C4C[C@@H]32)O[C@@H]2C[C@H](C)CN[C@H]2[C@H]5C)C1 | > 3.33 | 490 | – | – |
| CC1=C2C[C@H]3[C@@H](CC[C@@H]4C/C(=N/O)CC[C@@]43C)[C@@H]2CC[C@@]2(C1)O[C@@H]1C[C@H](C)CN[C@H]1[C@H]2C | 0.75 | 15 | – | – |
| CC1=C2C[C@H]3[C@@H](CC[C@@H]4C[C@H](n5ccnn5)CC[C@@]43C)[C@@H]2CC[C@@]2(C1)O[C@@H]1C[C@H](C)CN[C@H]1[C@H]2C | – | 24 | 0.667 | – |
| CC1=C2C[C@H]3[C@@H](CC[C@@H]4C[C@@H](n5ccnn5)CC[C@@]43C)[C@@H]2CC[C@@]2(C1)O[C@@H]1C[C@H](C)CN[C@H]1[C@H]2C | – | 130 | 1.17 | – |
| CC1=C2C[C@H]3[C@@H](CC[C@@H]4C[C@@H](NS(C)(=O)=O)CC[C@@]43C)[C@@H]2CC[C@@]2(C1)O[C@@H]1C[C@H](C)CN[C@H]1[C@H]2C | 0.5 | 90 | – | – |
| CC1=C2C[C@H]3[C@@H](CC[C@@H]4Cc5nn(S(=O)(=O)c6ccc(C)cc6)cc5C[C@@]43C)[C@@H]2CC[C@@]2(C1)O[C@@H]1C[C@H](C)CN[C@H]1[C@H]2C | – | 900 | 1.08 | – |
| CC1=C2C[C@H]3[C@@H](CC[C@@H]4C[C@H](N)CC[C@@]43C)[C@@H]2CC[C@@]2(C1)O[C@@H]1C[C@H](C)CN[C@H]1[C@H]2C | – | > 1000 | – | – |
| CC1=C2C[C@H]3[C@@H](CC[C@@H]4Cc5nn(S(C)(=O)=O)cc5C[C@@]43C)[C@@H]2CC[C@@]2(C1)O[C@@H]1C[C@H](C)CN[C@H]1[C@H]2C | – | 140 | 3 | – |
| CC1=C2C[C@H]3[C@@H](CC[C@@H]4Cc5nocc5C[C@@]43C)[C@@H]2CC[C@@]2(C1)O[C@@H]1C[C@H](C)CN[C@H]1[C@H]2C | 0.133 | 62 | – | – |
| CC1=C2C[C@H]3[C@@H](CC[C@@H]4CC(=O)CC[C@@]43C)[C@@H]2CC[C@@]2(C1)O[C@@H]1C[C@H](C)CN[C@H]1[C@H]2C | 1.17 | 13 | – | – |
| CC1=C2C[C@H]3[C@@H](CC[C@@H]4Cc5nonc5C[C@@]43C)[C@@H]2CC[C@@]2(C1)O[C@@H]1C[C@H](C)CN[C@H]1[C@H]2C | – | 230 | 0.133 | – |
| CC1=C2C[C@H]3[C@@H](CC[C@@H]4Cc5[nH][nH]c(=O)c5C[C@@]43C)[C@@H]2CC[C@@]2(C1)O[C@@H]1C[C@H](C)CN[C@H]1[C@H]2C | – | 170 | 1.67 | – |
| CC1=C2C[C@H]3[C@@H](CCC4=CC(=O)CC[C@@]43C)[C@@H]2CC[C@@]2(C1)O[C@@H]1C[C@H](C)CN[C@H]1[C@H]2C | 1.25 | 300 | – | bioavailability [2]: 79%; bioavailability [3]: 13%; bioavailability [4]: 7%; bioavailability [5]: 69%; clearance [6]: 60 mL/min/kg; clearance [7]: 207 mL/min/kg; clearance [8]: 78.3 mL/min/kg; clearance [9]: 103 mL/min/kg; Vd [10]: 18 L/kg; Vd [11]: 28 L/kg; Vd [12]: 13.9 L/kg; Vd [13]: 21.3 L/kg; half-life [14]: 3.5 h; half-life [15]: 1.7 h; half-life [16]: 2.2 h; half-life [17]: 2.4 h; MTD at 120 h [18]: 25 mg/kg; Activity (Mus musculus [19]): inactive; Activity (Mus musculus [20]): inactive; Activity (Mus musculus [21]): inactive |
| CC1=C2C[C@H]3[C@@H](CC[C@@H]4CCCC[C@@]43C)[C@@H]2CC[C@@]2(C1)O[C@@H]1C[C@H](C)CN[C@H]1[C@H]2C | – | 760 | – | – |
| CC1=C2C[C@H]3[C@@H](CC[C@@H]4Cc5n[nH]c(C(F)(F)F)c5C[C@@]43C)[C@@H]2CC[C@@]2(C1)O[C@@H]1C[C@H](C)CN[C@H]1[C@H]2C | – | 170 | 3.33 | – |
| CC1=C2C[C@H]3[C@@H](CC[C@@H]4Cc5nn(C)cc5C[C@@]43C)[C@@H]2CC[C@@]2(C1)O[C@@H]1C[C@H](C)CN[C@H]1[C@H]2C | – | 54 | 0.583 | – |
| CC(=O)N[C@@H]1CC[C@@]2(C)[C@H](CC[C@H]3[C@@H]4CC[C@@]5(CC(C)=C4C[C@@H]32)O[C@@H]2C[C@H](C)CN[C@H]2[C@H]5C)C1 | 1.08 | 17 | – | – |
| CC1=C2C[C@H]3[C@@H](CC[C@@H]4C[C@@H](N)CC[C@@]43C)[C@@H]2CC[C@@]2(C1)O[C@@H]1C[C@H](C)CN[C@H]1[C@H]2C | – | > 1000 | – | – |
| CO/N=C1\CC[C@@]2(C)[C@H](CC[C@H]3[C@@H]4CC[C@@]5(CC(C)=C4C[C@@H]32)O[C@@H]2C[C@H](C)CN[C@H]2[C@H]5C)C1 | – | 160 | 0.917 | – |
| CC1=C2C[C@H]3[C@@H](CC[C@@H]4C[C@@H](O)CC[C@@]43C)[C@@H]2CC[C@@]2(C1)O[C@@H]1C[C@H](C)CN[C@H]1[C@H]2C | – | 23 | 0.333 | – |
| CC1=C2C[C@H]3[C@@H](CC[C@@H]4C[C@H](O)CC[C@@]43C)[C@@H]2CC[C@@]2(C1)O[C@@H]1C[C@H](C)CN[C@H]1[C@H]2C | – | 9 | 0.667 | – |
| CC(=O)N[C@H]1CC[C@@]2(C)[C@H](CC[C@H]3[C@@H]4CC[C@@]5(CC(C)=C4C[C@@H]32)O[C@@H]2C[C@H](C)CN[C@H]2[C@H]5C)C1 | 1 | 300 | – | – |
| CC1=C2C[C@H]3[C@@H](CC[C@@H]4c5c[nH]nc5CC[C@@]43C)[C@@H]2CC[C@@]2(C1)O[C@@H]1C[C@H](C)CN[C@H]1[C@H]2C | 0.45 | 220 | – | – |
| CC1=C2C[C@H]3[C@@H](CC[C@@H]4CN(C)C(=O)CC[C@@]43C)[C@@H]2CC[C@@]2(C1)O[C@@H]1C[C@H](C)CN[C@H]1[C@H]2C | 0.767 | 40 | – | – |
| CC1=C2C[C@H]3[C@@H](CC[C@@H]4Cc5nc(C)sc5C[C@@]43C)[C@@H]2CC[C@@]2(C1)O[C@@H]1C[C@H](C)CN[C@H]1[C@H]2C | – | 270 | 1.67 | – |
| CO[C@@H]1CC[C@@]2(C)[C@H](CC[C@H]3[C@@H]4CC[C@@]5(CC(C)=C4C[C@@H]32)O[C@@H]2C[C@H](C)CN[C@H]2[C@H]5C)C1 | 0.333 | 180 | – | – |

From ChEMBL document CHEMBL1158454, “Discovery of a potent and orally active hedgehog pathway antagonist (IPI-926)” (J Med Chem, 2009)
